A short description of data set [1]: Cytotoxicity against mock-infected BHK21 cells after 48 to 96 hrs by MTT assay. The data set is classed as functional. Particulars: Mesocricetus auratus, BHK-21. In a few lines: (§1)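 Mock-infected MDBK (6 × 10^5 cells/mL; MEM-E, 10% horse serum, 1 mM pyruvate) or BHK (1 × 10^6 cells/mL; MEM-E, 10% FBS) cells were incubated at 37 °C, 5% CO2 with serial dilutions from 100 µM, 1:5. Viability by MTT after 48–96 h. CC50 from linear regression against untreated controls.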
(Formazan colour is commonly taken as a measure of viable cells.)

Data set [2] concerns Reovirus sp. Put plainly: Antiviral activity against Reovirus type-1 infected in BHK21 cells assessed as inhibition of virus-induced cytopathogenicity after 3 to 4 days by MTT assay. The format is functional, organism-based. The settings on record: BHK-21. (In general: Cytopathic effects are the visible damage that an infection or toxin causes in cultured cells.)
The nature of data set [3]: Cytotoxicity against mock-infected african green monkey Vero 76 cells after 48 to 96 hrs by MTT assay. Particulars: chlorocebus sabaeus, mock-infected Vero 76 cells. The format is cell-based.
The subject of data set [4] is Poliovirus 1. Nature of the data set: Antiviral activity against Poliovirus type 1 Sabin strain infected in african green monkey Vero 76 cells assessed as reduction in plaque number after 2 days by plaque reduction assay. The format is functional, organism-based. Particulars: Enterovirus C, 48 h. On the technique in general: Plaques are areas of infected cells; plaque reduction assays count them against a control.

Data set [5] can be described thus: Cytotoxicity against mock-infected MDBK cells after 48 to 96 hrs by MTT assay. The data set is classed as cell-based, Bos taurus. Particulars: cattle. In a few lines:
as §1

The test system of data set [6] is Human alphaherpesvirus 1. Put plainly: Antiviral activity against HSV1 infected in african green monkey Vero 76 cells assessed as reduction in plaque number after 3 days by plaque reduction assay. Particulars: Human alphaherpesvirus 1, Vero, 72 h. The data set is classed as functional, organism-based.
Data set [7] deals with Yellow fever virus. Nature of the data set: Antiviral activity against Yellow fever virus infected in BHK21 cells assessed as inhibition of virus-induced cytopathogenicity after 3 to 4 days by MTT assay. Particulars: BHK-21. The data set is classed as functional, organism-based.
In data set [8] the test system is Bovine viral diarrhea virus 1. Put plainly: Antiviral activity against Bovine viral diarrhea virus infected in MDBK cells assessed as inhibition of virus-induced cytopathogenicity after 3 to 4 days by MTT assay. The data set is classed as functional, organism-based. Particulars: Bovine viral diarrhea virus isolates and strains.
Data set [9] deals with Human immunodeficiency virus 1. Nature of the data set: Antiviral activity against HIV1 infected in human MT4 cells assessed as inhibition of virus-induced cytopathogenicity after 4 days by MTT assay. The data set is classed as functional, organism-based. The settings on record: Human immunodeficiency virus 1, MT4, 96 h. In outline: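 MT-4 cells (1 × 10^4/well in RPMI) were infected acutely with HIV-1 IIIB, 100 CCID50 (m.o.i. 0.01), with serial dilutions from 100 µM, 1:5. After 4 days at 37 °C, protection from virus-induced cytopathogenicity was read by MTT. EC50 came from linear regression against untreated controls.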

A short description of data set [10]: Cytotoxicity against mock-infected human MT4 cells after 96 hrs by MTT assay. The data set is classed as cell-based. In a few lines: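 Exponentially growing MT-4 cells were seeded at 1 × 10^5 cells/mL in RPMI-1640 with 10% FBS and held at 37 °C, 5% CO2 with serial compound dilutions. Viability was read by MTT after 96 h. CC50 from linear regression against untreated controls.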

Data set [11] has as its system Vesicular stomatitis virus. Nature of the data set: Antiviral activity against Vesicular stomatitis virus infected in african green monkey Vero 76 cells assessed as reduction in plaque number after 2 days by plaque reduction assay. The settings on record: 48 h. The data set is classed as functional, organism-based.
Data set [12] concerns Coxsackievirus B5. Put plainly: Antiviral activity against Coxsackievirus B5 infected in african green monkey Vero 76 cells assessed as reduction in plaque number after 3 days by plaque reduction assay. The format is functional, organism-based. Particulars: Enterovirus B, 72 h.
For data set [13], the system named is Respiratory syncytial virus. Nature of the data set: Antiviral activity against Respiratory syncytial virus infected in african green monkey Vero 76 cells assessed as reduction in plaque number after 5 days by plaque reduction assay. The data set is classed as functional, organism-based. Particulars: human respiratory syncytial virus, 120 h.
In data set [14] the test system is Vaccinia virus. Nature of the data set: Antiviral activity against Vaccinia Virus infected in african green monkey Vero 76 cells assessed as reduction in plaque number after 3 days by plaque reduction assay. Particulars: Orthopoxvirus vaccinia, 72 h. The format is functional, organism-based.

With `CC1(c2nc3cc(Cl)c(Cl)cc3[nH]2)CCC(CO)C(C)(C)O1` (stereo not given), the cytotoxic concentration (CC50) in data set [1], in [3] and in data set [5] was over 100 µM each time. Moreover, the EC50 (as a rule, the concentration needed to bring the measured effect to its halfway point) in data set [2] is over 100 µM; in [4], 12 µM; in data set [6], 60 µM; in data set [7], over 100 µM; in data set [8] it was 46 µM; in data set [9] it was over 100 µM. Also, the EC50 in data set [11] was over 100 µM. For the same compound, half-maximal cytotoxicity in data set [10] (CC50 at 96 h) was put at 33 µM.
For `O=C1c2ccccc2-n2c(nc3cccnc32)CN1C[C@@H]1CCCN2CCCC[C@H]12`, the EC50 was over 100 µM in data set [12]; over 100 µM in data set [4]; over 100 µM in data set [7]; 17 µM in [8]; over 100 µM in data set [9]; over 100 µM in [13]. Besides, the EC50 in data set [14] and in data set [11] was over 100 µM throughout. Also, the results for the CC50 in data set [1], in data set [3] and in data set [5] were 37 µM, over 90 µM and 91 µM, respectively. For the same compound, in data set [10], the CC50 (usually the concentration that lowers cell viability or growth by half) at 96 h amounted to 31 µM.
For the compound `CCN(CC)CCCn1c(-c2ccc(OC)cc2)nc2cc(C(F)(F)F)ccc21`, the EC50 in data set [12], in [2], in [4], in [6], in data set [7] and in data set [8] was over 100 µM in each case. For the same compound, the EC50 in [9], in data set [13], in [14] and in data set [11] was over 100 µM in each case. The results for the CC50 in data set [1], in [3] and in data set [5] were 76 µM, over 100 µM and over 100 µM, respectively. In data set [10], this compound gave a CC50 at 96 h of over 100 µM.
For the compound `COc1ccc(-c2nc3cc(Cl)ccc3n2[C@H]2CCCN3CCCC[C@H]23)cc1`, the EC50 in [12] was over 100 µM; in data set [2] it was over 100 µM; in data set [4], over 100 µM; in data set [6], over 100 µM; in [7], over 100 µM; in data set [8], 36 µM. Also, the EC50 in [9], in [13], in [14] and in data set [11] was over 100 µM each time. The CC50 in data set [1], in [3] and in data set [5] was over 100 µM throughout. Moreover, the CC50 at 96 h in data set [10] was over 100 µM.
As for `COc1ccc(-c2nc3cc(Cl)ccc3n2[C@@H]2CCCN3CCCC[C@H]23)cc1`, the half-maximal effective concentration (EC50) in [12], in [2], in data set [4], in data set [6], in [7] and in data set [8] was over 100 µM throughout. Further, the EC50 in data set [9], in data set [13], in data set [14] and in data set [11] was over 100 µM throughout. Moreover, the 50% cytotoxic concentration (CC50) in data set [1], in data set [3] and in data set [5] was over 100 µM in each case. Besides, the CC50 at 96 h in [10] was over 100 µM.
With `FC(F)(F)c1ccc2c(c1)nc(-c1ccccc1)n2C[C@@H]1CCCN2CCCC[C@H]12`, the EC50 in data set [12], in [2], in [4], in [6], in data set [7] and in data set [8] was over 100 µM each time. Further, the concentration giving a half-maximal response (EC50) in [9], in [13], in data set [14] and in data set [11] was over 100 µM each time. Also, the figures for the CC50 in [1], in [3] and in data set [5] were 75 µM, 90 µM and 35 µM, respectively. In [10], this compound displayed a 50% cytotoxic concentration (CC50) at 96 h of 46 µM.
On to `Fc1cccc(F)c1-c1nc2cc(C(F)(F)F)ccc2n1C[C@@H]1CCCN2CCCC[C@H]12`, for which the EC50 is over 100 µM in data set [12]; over 100 µM in data set [2]; 60 µM in data set [4]; over 100 µM in data set [6]; over 100 µM in data set [7]; over 100 µM in data set [8]. The EC50 in data set [9], in data set [13], in data set [14] and in data set [11] was over 100 µM each time. Besides, the values for the cytotoxic concentration (CC50) in data set [1], in data set [3] and in data set [5] were 18 µM, at least 100 µM and 36 µM, respectively. Further, the CC50 at 96 h in [10] is 57 µM.
`COc1ccc(-c2nc3cc(C(F)(F)F)ccc3n2C[C@@H]2CCCN3CCCC[C@H]23)cc1`: the EC50 in data set [12] is over 100 µM; in data set [2] it was 27 µM; in data set [4], over 100 µM; in data set [6] it was over 100 µM; in [7], over 100 µM; in data set [8] it was over 100 µM. Besides, the EC50 in [9], in data set [13], in [14] and in data set [11] was over 100 µM throughout. Besides, the CC50 is 65 µM in data set [1], 75 µM in data set [3] and over 100 µM in [5]. In data set [10], the CC50 at 96 h was found to be 25 µM.
For `CCCCn1c(-c2ccc(OC)cc2)nc2cc(C(F)(F)F)ccc21`, the EC50 in [12] was over 100 µM; in [2], over 100 µM; in data set [4], 25 µM; in data set [6] it was over 100 µM; in [7], over 100 µM; in data set [8] it was over 100 µM. Besides, the concentration for a half-maximal effect (EC50) in data set [9], in data set [13], in data set [14] and in [11] was over 100 µM throughout. The CC50 in data set [1] amounted to 35 µM; in data set [3], 80 µM; in data set [5], 22 µM. Moreover, the CC50 at 96 h in [10] is over 100 µM.
Regarding `COCCn1c(-c2ccc(OC)cc2)nc2cc(C(F)(F)F)ccc21`, the EC50 in data set [12], in [2], in [4], in data set [6], in [7] and in data set [8] was over 100 µM throughout. The EC50 in data set [9], in data set [13], in data set [14] and in data set [11] was over 100 µM each time. In addition, the CC50 in data set [1], in data set [3] and in [5] was over 100 µM throughout. Besides, the CC50 at 96 h in data set [10] was 80 µM.
On to `CC(CC(=O)O)n1c(-c2ccccc2)nc2ccccc21` (stereo not given), for which the EC50 in data set [12], in [2], in data set [4], in data set [6], in data set [7] and in data set [8] was over 100 µM throughout. Moreover, the EC50 in data set [9], in [13], in [14] and in [11] was over 100 µM in each case. The CC50 in [1], in data set [3] and in data set [5] was over 100 µM each time. The compound also returned a CC50 at 96 h in [10] of over 100 µM.
On to `COc1ccc2c(c1)nnn1c3cc(Cl)c(Cl)cc3nc21`, for which the half-maximal effective concentration (EC50) in data set [12], in [2], in data set [4], in data set [6], in data set [7] and in [8] was over 100 µM in each case. Moreover, the EC50 in [9], in data set [13], in data set [14] and in [11] was over 100 µM in each case. Further, the CC50 in data set [1], in data set [3] and in [5] was over 100 µM in each case. For the same compound, in data set [10], the CC50 at 96 h is over 100 µM.
With `COc1ccc(-c2nc3cc(C(F)(F)F)ccc3n2CCN(C)C)cc1`, the EC50 in data set [12], in data set [2], in [4], in data set [6], in data set [7] and in data set [8] was over 100 µM in each case. Moreover, the concentration giving a half-maximal response (EC50) in data set [9], in data set [13], in data set [14] and in data set [11] was over 100 µM in each case. The CC50 in data set [1], in data set [3] and in data set [5] was over 100 µM each time. This compound also registered a cytotoxic concentration (CC50) at 96 h in data set [10] of over 100 µM.
Regarding `Nc1nc2c(ncn2COCCO)c(=O)[nH]1` [ACYCLOVIR], the EC50 in data set [12] is over 100 µM; in data set [2] it was over 100 µM; in data set [4] it was over 100 µM; in data set [6] it was 1.2 µM; in data set [7], over 100 µM; in data set [8] it was over 100 µM. The EC50 in [13], in data set [14] and in data set [11] was over 100 µM each time. In addition, the CC50 in data set [1], in data set [3] and in data set [5] was over 100 µM throughout. The CC50 at 96 h in data set [10] is over 100 µM.

The values above are taken from ChEMBL document CHEMBL3351523 (Bioorg Med Chem, 2014).
